Laboratory results published in PMC3223964 (ACS chemical neuroscience, 2011).
Values joined by “and” are separate entries in the source; they are usually repeats but may differ in a detail not shown here. Identical values can stand only once.

Legend:
[1] = Snapshot in vivo PK study, plasma and brain levels after IP administration; conditions: 10 mg/kg
[2] = molecular target: CYP2C9 (Homo sapiens, UniProt P11712); assay: CYP450 inhibition, CYP2C9; assay type: in vitro ADME
[3] = molecular target: KCNQ2/KCNQ3 (Homo sapiens, UniProt O43525+O43526); assay: IonWorks automated electrophysiology, KCNQ2/KCNQ3; assay type: cell-based
Procedure, shortened: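 KCNQ2/KCNQ3-expressing cells on IonWorks population patch clamp, perforated with 50 μg/mL amphotericin B, extracellular pH 7.4 and internal pH 7.2. The KCNQ2 voltage protocol was used: a 2000 ms depolarizing step, with steady-state current read at step end before and 3 min after compound. Wells needed >100 pA current and >30 MΩ seal. Dosing was 8 points, 3-fold from 30 μM, in quadruplicate.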

[4] = molecular target: T1, Kir2.1 (Homo sapiens, UniProt P63252); assay: Tl+ flux assay, Kir2.1; assay type: cell-based
T1 sequence (P63252 1-427): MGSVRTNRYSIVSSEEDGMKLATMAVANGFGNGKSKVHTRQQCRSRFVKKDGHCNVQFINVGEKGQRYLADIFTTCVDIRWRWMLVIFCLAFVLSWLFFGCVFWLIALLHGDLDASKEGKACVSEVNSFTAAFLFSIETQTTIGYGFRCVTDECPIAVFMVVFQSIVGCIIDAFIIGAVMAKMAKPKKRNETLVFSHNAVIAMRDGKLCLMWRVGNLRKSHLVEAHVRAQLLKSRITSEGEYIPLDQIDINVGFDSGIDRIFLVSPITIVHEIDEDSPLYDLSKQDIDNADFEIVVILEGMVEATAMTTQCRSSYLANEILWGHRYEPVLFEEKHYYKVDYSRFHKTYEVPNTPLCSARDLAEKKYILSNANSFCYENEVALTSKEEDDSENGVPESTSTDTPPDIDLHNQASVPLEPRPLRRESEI

[5] = molecular target: T2, KCNQ1 (Homo sapiens, UniProt P51787); assay: IonWorks automated electrophysiology, KCNQ1; assay type: cell-based
Procedure, shortened: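 KCNQ1 cells in IonWorks perforated-patch mode (50 μg/mL amphotericin B), with extracellular saline at pH 7.4. Cells were depolarized to +40 mV from the holding potential, and current was measured during the +40 mV step before and 3 min after compound. No liquid junction correction was applied; sampling was 0.625 kHz. EC50 came from 8-point, 3-fold dilutions from 30 μM, in quadruplicate.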

[6] = molecular target: T3, KCNQ2 channels (Homo sapiens, UniProt O43526); assay: IonWorks automated electrophysiology; assay type: cell-based; conditions: IW EC50, KCNQ2 (enhancement of KCNQ2 currents), -10 mV step potential
Procedure, shortened: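 Perforated-patch population clamp (IonWorks Quattro) on CHO cells stably expressing KCNQ2. Cells were freshly detached and seeded at 7000 cells/well in HEPES/glucose saline at pH 7.4, then perforated with 50 μg/mL amphotericin B in KCl/K-gluconate internal solution at pH 7.2. Steady-state current at the end of a 2000 ms depolarizing step was read before and after 3 min compound, as % change per well. Dosing was 8 points, 3-fold from 30 μM, in quadruplicate. Conductance was current divided by driving force; ΔV1/2 came from the same cells.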

[7] = molecular target: CYP3A4 (Homo sapiens, UniProt P08684); assay: CYP450 inhibition, CYP3A4; assay type: in vitro ADME
Chain of CYP3A4 (P08684 whole entry): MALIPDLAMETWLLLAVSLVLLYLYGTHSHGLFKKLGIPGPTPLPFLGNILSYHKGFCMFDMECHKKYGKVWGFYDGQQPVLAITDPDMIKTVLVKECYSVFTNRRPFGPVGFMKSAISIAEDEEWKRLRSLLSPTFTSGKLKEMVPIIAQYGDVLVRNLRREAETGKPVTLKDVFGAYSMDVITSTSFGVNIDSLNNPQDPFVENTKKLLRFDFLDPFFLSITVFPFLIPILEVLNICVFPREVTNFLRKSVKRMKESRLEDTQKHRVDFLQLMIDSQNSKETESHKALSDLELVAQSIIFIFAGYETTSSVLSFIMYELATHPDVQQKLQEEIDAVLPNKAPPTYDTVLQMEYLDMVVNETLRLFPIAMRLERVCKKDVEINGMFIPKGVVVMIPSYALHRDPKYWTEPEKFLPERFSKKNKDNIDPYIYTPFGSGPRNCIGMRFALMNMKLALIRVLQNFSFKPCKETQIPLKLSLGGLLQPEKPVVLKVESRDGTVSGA

[8] = molecular target: T4, CYP1A2 (Homo sapiens, UniProt P05177); assay: CYP450 inhibition, CYP1A2; assay type: in vitro ADME
T4 sequence (P05177 1-516): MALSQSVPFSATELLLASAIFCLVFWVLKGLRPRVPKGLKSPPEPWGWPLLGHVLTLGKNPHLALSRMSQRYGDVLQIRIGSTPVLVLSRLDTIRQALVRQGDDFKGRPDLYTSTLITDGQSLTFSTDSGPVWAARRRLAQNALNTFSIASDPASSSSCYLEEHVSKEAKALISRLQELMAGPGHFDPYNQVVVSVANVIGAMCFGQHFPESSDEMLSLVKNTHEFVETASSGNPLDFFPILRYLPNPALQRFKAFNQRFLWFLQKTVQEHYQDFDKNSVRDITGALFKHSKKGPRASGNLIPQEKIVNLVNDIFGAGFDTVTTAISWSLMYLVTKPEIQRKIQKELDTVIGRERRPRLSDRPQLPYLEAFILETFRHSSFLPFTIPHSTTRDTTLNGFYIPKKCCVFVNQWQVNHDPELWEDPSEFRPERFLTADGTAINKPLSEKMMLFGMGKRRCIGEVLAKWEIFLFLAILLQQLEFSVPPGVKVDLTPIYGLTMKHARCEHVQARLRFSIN

[9] = molecular target: T5, KCNQ4 (Homo sapiens, UniProt P56696); assay: Tl+ flux assay, KCNQ4; assay type: cell-based; conditions: versus KCNQ2, Tl+ flux assay
[10] = molecular target: KCNQ5 (Homo sapiens, UniProt Q9NR82); assay: Tl+ flux assay, KCNQ5; assay type: cell-based
[11] = molecular target: T2, KCNQ1; assay: Tl+ flux assay, KCNQ1; assay type: cell-based
[12] = molecular target: KCNQ3 (Homo sapiens, UniProt O43525); assay: Tl+ flux assay, KCNQ3; assay type: cell-based
[13] = molecular target: T6, KCNQ1/KCNE1 (Homo sapiens, UniProt P51787); assay: Tl+ flux assay, KCNQ1/E1; assay type: cell-based
[14] = test system: 68 GPCRs, ion channels and transporters; assay: Ricerca Lead Profiling Screen; assay type: binding; conditions: 10 μM
[15] = molecular target: T5, KCNQ4; assay: IonWorks automated electrophysiology, KCNQ4; assay type: cell-based; conditions: versus KCNQ2, IonWorks
[16] = molecular target: hERG (Homo sapiens, UniProt Q12809); assay: IonWorks automated electrophysiology, hERG; assay type: cell-based
Chain of hERG (Q12809 whole entry): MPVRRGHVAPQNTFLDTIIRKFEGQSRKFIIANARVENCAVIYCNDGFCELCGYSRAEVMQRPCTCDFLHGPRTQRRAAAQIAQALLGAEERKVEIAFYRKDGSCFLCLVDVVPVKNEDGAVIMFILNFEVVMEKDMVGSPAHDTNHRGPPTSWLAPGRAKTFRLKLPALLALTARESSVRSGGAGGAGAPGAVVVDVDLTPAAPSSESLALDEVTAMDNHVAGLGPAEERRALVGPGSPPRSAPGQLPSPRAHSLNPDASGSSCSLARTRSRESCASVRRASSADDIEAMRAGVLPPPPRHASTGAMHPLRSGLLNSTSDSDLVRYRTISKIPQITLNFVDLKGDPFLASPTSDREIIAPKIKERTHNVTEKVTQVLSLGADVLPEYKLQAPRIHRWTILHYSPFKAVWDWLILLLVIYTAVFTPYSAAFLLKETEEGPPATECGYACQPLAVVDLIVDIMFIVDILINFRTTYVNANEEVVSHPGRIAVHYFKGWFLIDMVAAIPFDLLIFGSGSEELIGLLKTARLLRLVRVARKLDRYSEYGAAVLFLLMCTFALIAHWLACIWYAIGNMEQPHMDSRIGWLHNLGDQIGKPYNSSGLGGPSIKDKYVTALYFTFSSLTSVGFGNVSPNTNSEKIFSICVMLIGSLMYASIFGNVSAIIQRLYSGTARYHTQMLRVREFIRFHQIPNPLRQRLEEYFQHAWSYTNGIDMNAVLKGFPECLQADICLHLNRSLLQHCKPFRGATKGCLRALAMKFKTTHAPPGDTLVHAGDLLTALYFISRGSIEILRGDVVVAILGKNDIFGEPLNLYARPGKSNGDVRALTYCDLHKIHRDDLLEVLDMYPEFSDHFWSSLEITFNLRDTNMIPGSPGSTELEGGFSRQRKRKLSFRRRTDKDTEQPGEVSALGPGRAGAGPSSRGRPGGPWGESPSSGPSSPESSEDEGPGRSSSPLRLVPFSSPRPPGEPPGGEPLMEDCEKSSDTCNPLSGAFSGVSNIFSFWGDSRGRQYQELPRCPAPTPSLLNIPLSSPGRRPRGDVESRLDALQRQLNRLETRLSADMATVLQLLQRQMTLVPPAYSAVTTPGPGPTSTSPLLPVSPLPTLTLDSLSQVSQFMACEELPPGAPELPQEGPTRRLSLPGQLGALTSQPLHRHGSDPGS

[17] = molecular target: CYP2D6 (Homo sapiens, UniProt P10635); assay: CYP450 inhibition, CYP2D6; assay type: in vitro ADME
Chain of CYP2D6 (P10635 whole entry): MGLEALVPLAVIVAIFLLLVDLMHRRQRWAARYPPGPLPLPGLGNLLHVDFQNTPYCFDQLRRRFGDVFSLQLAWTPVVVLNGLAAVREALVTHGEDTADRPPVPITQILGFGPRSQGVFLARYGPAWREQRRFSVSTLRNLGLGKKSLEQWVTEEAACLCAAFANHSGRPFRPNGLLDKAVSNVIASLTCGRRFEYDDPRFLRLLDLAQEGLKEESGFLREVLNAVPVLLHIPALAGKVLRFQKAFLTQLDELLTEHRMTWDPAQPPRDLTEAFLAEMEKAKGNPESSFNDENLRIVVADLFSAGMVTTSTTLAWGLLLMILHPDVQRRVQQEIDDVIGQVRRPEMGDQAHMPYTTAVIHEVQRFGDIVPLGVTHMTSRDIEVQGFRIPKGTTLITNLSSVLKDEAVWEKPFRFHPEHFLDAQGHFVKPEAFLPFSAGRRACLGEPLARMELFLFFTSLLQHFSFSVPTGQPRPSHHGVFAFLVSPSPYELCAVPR

[18] = molecular target: T3, KCNQ2 channels; assay: Thallium-based fluorescence; assay type: cell-based; conditions: 10-point CRC
Procedure, shortened: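 Thallium influx read with FluxOR dye. Cells were plated at 6500/well on poly-D-lysine, cultured overnight at 37 °C and 5% CO2, and dye-loaded 90 min at room temperature in the dark. Assay buffer was HBSS with 5.8 mM K+, with 20 min compound preincubation. Stimulus brought final K+ to 15.8 mM and Tl+ to 5 mM. Reading was at 1 Hz for 10 s baseline plus 110 s; ΔF/F0 over 120 s was normalized to activator and buffer controls.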

[19] = molecular target: T6, KCNQ1/KCNE1; assay: IonWorks automated electrophysiology, KCNQ1/KCNE1; assay type: cell-based
Procedure, shortened: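 KCNQ1/KCNE1 cells in IonWorks perforated patch (50 μg/mL amphotericin B) at pH 7.4 extracellular. The protocol was a 3000 ms depolarizing step to +40 mV, then a 500 ms hyperpolarizing step. Steady-state current at +40 mV was read before and after 3 min compound exposure. Concentration-response was 8 points, 3-fold from 30 μM, in quadruplicate; sampling was 0.625 kHz.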

Chain of CYP2C9 (P11712 whole entry): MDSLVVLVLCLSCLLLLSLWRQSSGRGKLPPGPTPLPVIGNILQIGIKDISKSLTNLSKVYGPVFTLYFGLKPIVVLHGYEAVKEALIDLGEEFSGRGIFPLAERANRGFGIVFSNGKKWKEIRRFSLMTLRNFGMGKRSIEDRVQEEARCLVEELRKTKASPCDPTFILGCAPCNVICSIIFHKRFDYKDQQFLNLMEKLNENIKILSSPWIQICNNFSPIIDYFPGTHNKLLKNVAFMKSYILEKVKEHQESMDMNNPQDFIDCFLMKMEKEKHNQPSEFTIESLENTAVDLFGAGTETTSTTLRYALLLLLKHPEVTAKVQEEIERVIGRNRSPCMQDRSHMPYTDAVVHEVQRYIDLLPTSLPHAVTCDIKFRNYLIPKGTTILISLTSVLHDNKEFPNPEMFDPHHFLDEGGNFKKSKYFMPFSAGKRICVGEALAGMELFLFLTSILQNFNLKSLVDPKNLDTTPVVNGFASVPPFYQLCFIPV

Cc1cc(C)c(NC(=O)C2CC3CCC2C3)c(C)c1 (stereo not drawn) [compound 1, N-Mesitylbicyclo[2.2.1]heptane-2-carboxamide]
concentration at 1 h ([1]; brain): 476 nM | concentration at 1 h ([1]; plasma): 1260 nM | IC50 [2]: > 30 µM | EC50 [3]: 0.37 µM | Fold selectivity (IW), KCNQ2/3 ([3]; versus KCNQ2, IonWorks): 1 fold | EC50 [4]: > 10 µM | Fold selectivity (Tl+), Kir2.1 ([4]; versus KCNQ2, Tl+ flux assay): >27 fold | EC50 [5]: > 30 µM | selectivity ratio at 3 min ([5]; pH 7.4): > 80 | EC50 [6]: 0.23 µM | IC50 [7]: > 30 µM | IC50 [8]: > 30 µM | Fold selectivity (Tl+), KCNQ4 [9]: 6.7 fold | EC50 [10]: > 30 µM | Fold selectivity (Tl+), KCNQ5 ([10]; versus KCNQ2, Tl+ flux assay): >80 fold | EC50 [11]: > 30 µM | selectivity ratio at 20 min [11]: > 80 | EC50 [12]: > 30 µM | Fold selectivity (Tl+), KCNQ3 ([12]; versus KCNQ2, Tl+ flux assay): >80 fold | EC50 [13]: > 30 µM | selectivity ratio at 20 min [13]: > 80 | inhibition of radio ligand binding, panel of 68 GPCRs, ion channels and transporters [14]: ≤ 50% | Fold selectivity (IW), KCNQ4 [15]: 1.4 fold | EC50 [16]: > 10 µM | selectivity ratio ([16]; human): > 28 | IC50 [17]: > 30 µM | maximal increase in Tl+ influx, KCNQ2 [18]: 56% | EC50 ([18]; Tl+ EC50, KCNQ2, fluorescent Tl+ influx assay): 0.359 µM and 0.36 µM | EC50 [19]: > 30 µM | selectivity ratio at 3 min ([19]; pH 7.4): > 80
